# From PMC6899483 (ChemMedChem, 2019)
# Where “and” joins values, the source holds several entries; their conditions need not be identical. Identical values can stand only once.
# Key:
# [1] = tested on: HepG2; test: mammalian cell growth inhibition assay; type: cell-based; conditions: Homo sapiens, HepG2, read-out: EC50 HepG2, mammalian cell counter-screen
# Procedure, shortened: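 HepG2 counter-screen values are EC50s, each with its number of screening replicates (n) and a 95% confidence interval.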
# [2] = mouse microsomal clearance; type: in vitro ADME; conditions: mouse liver microsomes
# Procedure, shortened: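 Intrinsic clearance is measured in mouse liver microsomes and expressed as mL min−1 (g liver)−1.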
# [3] = tested on: Pf (3D7); test: Plasmodium falciparum screening; type: cell-based
# Procedure, shortened: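 Asexual intraerythrocytic P. falciparum 3D7 grown in expired human transfusion red cells. EC50 is reported with its 95% confidence interval, and n is the number of screening replicates.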
compound,measurement,setting,value
"Cc1ccc(NC(C)(C)C(=O)Nc2ccc(F)c(Cl)c2)cc1S(=O)(=O)N1CCOCC1 [Compound 28, N-(3-chloro-4-fluorophenyl)-2-methyl-2-{[4-methyl-3-(morpholinosulfonyl)phenyl]amino}propanamide]",EC50,[1],> 25000 nM
same,Mouse microsomal CLint,[2],> 50 mL min^−1 (g liver)^−1
same,improvement in antimalarial potency relative to compound 1,[3]; Pf (3D7),~20 fold and > 10 fold
same,EC50,"[3]; Plasmodium falciparum, 3D7, read-out: EC50 Pf (3D7)",7 nM
